The values below come from ChEMBL document CHEMBL1152591, “Design, synthesis and structure-activity relationship of 2-(3',4',5'-trimethoxybenzoyl)-benzo[b]furan derivatives as a novel class of inhibitors of tubulin polymerization” (Bioorg Med Chem, 2009).

The test system of test [1] is K562. Briefly: Cell cycle arrest in human K562 cells assessed as accumulation at S phase at 480 nM after 24 hrs by flow cytometry. It counts as functional. For orientation: Flow cytometry measures light scatter and fluorescence of single cells or particles in a stream.
In a further test the test system is HeLa. Briefly: Cytotoxicity against human HeLa cells after 2 days. It counts as functional, cell-based. The settings on record: 48 h.
The subject of a further test is FM3A. Put plainly: Cytotoxicity against mouse FM3A0 cells after 2 days. It counts as functional, cell-based. The settings on record: 48 h.
Test [2] has as its system K562. Put plainly: Cell cycle arrest in human K562 cells assessed as accumulation at G1 phase at 480 nM after 24 hrs by flow cytometry. It counts as functional.
The test system of a further test is L1210. Put plainly: Cytotoxicity against mouse L1210 cells after 2 days. It is filed as functional, cell-based. Particulars: L1210, 48 h. An outline of the steps:
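Cells were incubated with the compounds at 37 °C for two days, then counted on a Coulter counter. IC50 is the concentration that inhibits cell proliferation by 50%.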

Test [3] has as its system K562. Briefly: Cell cycle arrest in human K562 cells assessed as accumulation at G2 phase at 480 nM after 24 hrs by flow cytometry. It counts as functional.
The nature of test [4]: Inhibition of bovine tubulin polymerization. Set-up: species or system Bos taurus. An outline of the steps:
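Purified bovine brain tubulin (10 μM) in glutamate buffer was preincubated with varying compound concentrations at 30 °C, then cooled to 0 °C. GTP was added and the mixture warmed to 30 °C in a recording spectrophotometer. Assembly was followed by turbidity.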

For the next test, the species on record is Bos taurus. Briefly: Displacement of [3H]colchicine from bovine tubulin at 5 uM. An outline of the steps:
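Reaction mixtures held 1 μM bovine brain tubulin, 5 μM [3H]colchicine and 5 μM test compound. Inhibition of radiolabelled colchicine binding to tubulin is expressed as percent inhibition.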
Background: In a radioligand displacement assay an active substance lowers the binding of a labelled ligand.

Test [5] is described as follows: Cytotoxicity against human Molt4/C8 cells after 2 days. The settings on record: MOLT-4, 48 h.
A further test concerns CCRF-CEM. Put plainly: Cytotoxicity against human CEM cells after 2 days. It counts as functional, cell-based. The settings on record: 48 h.
The subject of test [6] is K562. Put plainly: Cell cycle arrest in human K562 cells assessed as accumulation at sub-G0/G1 phase at 480 nM after 24 hrs by flow cytometry. It counts as functional.
For test [7], the system named is K562. Put plainly: Cell cycle arrest in human K562 cells assessed as accumulation at sub-G0/G1 phase at 530 nM after 24 hrs by flow cytometry. It counts as functional. A digest of the protocol:
(§1)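 K562 leukaemia cells were cultured for 24 h with compound at one fixed concentration. DNA content per cell was measured by the standard propidium iodide procedure and flow cytometry. Proportions of cells in the sub-G0–G1 (apoptotic), G0–G1, S and G2–M peaks were compared with an untreated control.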

Test [8] has as its system K562. Put plainly: Cell cycle arrest in human K562 cells assessed as accumulation at G2 phase at 530 nM after 24 hrs by flow cytometry. It is filed as functional. An outline of the steps:
as §1

Test [9] relates to K562. Briefly: Cell cycle arrest in human K562 cells assessed as accumulation at S phase at 530 nM after 24 hrs by flow cytometry. It counts as functional. An outline of the steps:
as §1

Test [10] has as its system K562. Briefly: Cell cycle arrest in human K562 cells assessed as accumulation at G1 phase at 530 nM after 24 hrs by flow cytometry. It counts as functional. A digest of the protocol:
as §1

The subject of test [11] is K562. Briefly: Cell cycle arrest in human K562 cells assessed as accumulation at sub-G0/G1 phase at 1.62 µM after 24 hrs by flow cytometry.
The test system of test [12] is K562. Put plainly: Cell cycle arrest in human K562 cells assessed as accumulation at S phase at 1.62 µM after 24 hrs by flow cytometry.
In test [13] the test system is K562. Briefly: Cell cycle arrest in human K562 cells assessed as accumulation at G2 phase at 1.62 µM after 24 hrs by flow cytometry.
Test [14] relates to K562. Put plainly: Cell cycle arrest in human K562 cells assessed as accumulation at G1 phase at 1.62 µM after 24 hrs by flow cytometry.
In test [15] the test system is K562. Briefly: Cell cycle arrest in human K562 cells assessed as accumulation at S phase at 26 nM after 24 hrs by flow cytometry. It counts as functional. A digest of the protocol: as §1
The subject of test [16] is K562. Briefly: Cell cycle arrest in human K562 cells assessed as accumulation at sub-G0/G1 phase at 26 nM after 24 hrs by flow cytometry. It is filed as functional. A digest of the protocol: as §1
Test [17] concerns K562. Briefly: Cell cycle arrest in human K562 cells assessed as accumulation at G2 phase at 26 nM after 24 hrs by flow cytometry. It counts as functional. An outline of the steps:
as §1

The subject of test [18] is K562. Put plainly: Cell cycle arrest in human K562 cells assessed as accumulation at G1 phase at 26 nM after 24 hrs by flow cytometry. It is filed as functional. An outline of the steps: as §1

In the case of `COc1cc(C(=O)c2oc3ccc(O)cc3c2C)cc(OC)c1OC`, the Activity with K562 [1] worked out at 33.83%; with K562 [2], 18.79%; in the test with K562 [3], 47.38%; in the test listed under Bos taurus it was 69%; in the test on K562 [6], 22.13%. The IC50 with HeLa worked out at 0.29 µM; with FM3A, 0.43 µM; with L1210, 0.8 µM; in test [4], 1.1 µM; in test [5] it was 0.24 µM; in the test with CCRF-CEM, 0.43 µM.

As for `COc1cc(C(=O)c2oc3cccc(O)c3c2C)cc(OC)c1OC`, the Activity in the test with K562 [7] is 7.6%; in the test with K562 [8], 65.12%; in the test on K562 [9] it was 26.37%; in the test on K562 [10], 8.52%; in the test listed under Bos taurus it was 85%. Besides, the 50% inhibitory concentration (IC50) in the test with HeLa came out at 0.13 µM; in the test on FM3A it was 0.33 µM; in the test on L1210 it was 0.48 µM; in test [4], 0.57 µM; in [5], 0.084 µM; with CCRF-CEM, 0.1 µM.

`COc1cc(C(=O)c2oc3cc(F)ccc3c2C)cc(OC)c1OC`: the Activity in the test on K562 [11] stood at 44.32%; in the test with K562 [12], 44.32%; in the test with K562 [13], 47.46%; in the test on K562 [14] it was 8.23%. Further, the 50% inhibitory concentration (IC50) in the test on FM3A worked out at 3.7 µM; in the test on L1210, 3.5 µM; in test [4] it was 6.9 µM; in test [5], 2.1 µM; in the test with CCRF-CEM, 2.7 µM.

As for `COc1ccc2c(C)c(C(=O)c3cc(OC)c(OC)c(OC)c3)oc2c1`, the Activity in the test with K562 [15] stood at 16.62%; in the test on K562 [16], 4.9%; in the test on K562 [17] it was 81.19%; with K562 [18] it was 2.19%; in the test listed under Bos taurus, 97%. The IC50 with HeLa came out at 0.0032 µM; with FM3A it was 0.027 µM; in the test on L1210, 0.024 µM; in test [4] it was 0.55 µM; in [5], 0.019 µM.

The term IC50 denotes the concentration that gives 50% inhibition. Higher therefore signals lower potency.
